Measured values from article PMC8639468 (The Journal of Biological Chemistry, 2021).
Where no end group is shown, it is not given here.

Tested on: not listed separately
Test: MTT cytotoxicity assay
Assay type: cell-based
Conditions: human, HeLa cells
Summary of the method: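 HeLa cells (1×10^4/well) grown 24 h, then exposed to serially diluted peptides for 1 h at 37 °C. Peptide removed; MTT added (5 mg/ml stock in PBS) in fresh medium for 4 h at 37 °C. Formazan dissolved in DMSO and read at 490 nm. Lethality = (Acon − A)/(Acon − Abl), using untreated cells and cell-free blank. IC50 from semilog curves, three independent measurements.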

Substance	IC50 at 1 h [µM]
ILILAAKLAKALKKEAKALK-NH2 [LP4]	> 128
ILILAAKLLKALKKEAKLLK-NH2 [LP3]	12.5
ILILAAKLLKLLKKELKLLK-NH2 [LP2]	1.3
ILILILAAKLAKALKKEAKALK-NH2 [LP5]	13
KLLKLLKKELKLLK-NH2 [LP1]	> 128

Tested on: HeLa cells
Test: Saporin cytosolic delivery, MTT lethality
Assay type: cell-based
Conditions: SAP 10, 20, 50 μg/ml alone, 60 min
Summary of the method: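 HeLa seeded at 1×10^4 cells/well and grown 24 h. Cells exposed to saporin, with or without vehicle peptide, for 1 h at 37 °C. After two PBS washes, cells kept in DMEM for 6 h at 37 °C. Viability read by MTT: formazan in DMSO at 490 nm, lethality calculated against untreated cells and cell-free blank.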

Substance	cell survival with saporin alone
SAP: membrane-impermeable ribosome-inactivation protein, 28.6 kDa cargo	barely affected
